CSC inhib = cancer stem cell inhibition | cancer stem cell-like cells viability, luminescence | inhibition, % at 7.5 µM | 300,000 tested, 1.1% active | AID 2717; in the data active = inhibition above about 75%; tested in HMLE shEcad cells
Beta apoptosis = beta cell apoptosis inhibition; INS-1E cytokine-induced death, ATP luminescence, 48 h; percent of positive-control rescue, neutral wells zero; protection from apoptosis, % (no concentration beside the values); 300,000 tested, 0.8% active; AID 435005;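 active = Every replicate reaches about 75%, or at least half do and their mean reaches it too, limit read from the data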;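 note: higher means more ATP so stronger rescue from cytokine killing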
WT yeast gro inh = growth inhibition of WT yeast, mitochondrial fusion screen | mitochondrial fusion phenotypic screen, WT strain | inhibition, % at 10 µM | 190,000 tested, 2.1% active; in the data active = inhibition above about 58%; tested in S. cerevisiae
T cruzi inh = blocks replication of Trypanosoma cruzi. T. cruzi beta-gal in NIH3T3, luminescence, 90 h. 300,000 tested, 1.4% active. inhibition, % (test concentration not listed). AID 1885;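 active = mean inhibition across valid replicates above about 55%, limit read from the data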;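 note: signal also drops with host cell toxicity which is not excluded here; higher percent means less beta-gal luminescence so fewer parasites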
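Assay system: NIH/3T3 host cells with β-galactosidase reporter T. cruzi; input: 5,000 host fibroblasts per well; compound: single 50 nL compound addition per well in DMSO; timing: ≥90 h infection period, 3 h prior cell attachment; measured by: GalScreen β-gal luminescence, detergent lysis, 60 min; evaluation: percent inhibition of parasite-derived β-gal signal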
Mot1-301 SUMO = SUMOylation pathway inhibition by Mot1-301 growth rescue; S. cerevisiae Mot1-301 growth rescue, ATP luminescence, 38.5C; percent above DMSO median, 100 means doubled; growth rescue, % at 18.8 µM; 320,000 tested, 1% active; AID 2716;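 active = every valid replicate shows activation above 250% relative to neutral control wells; inactive = the rest, any valid replicate at or below 250%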
Efflux pump mplx = inhibitors of Candida antifungal efflux pumps expressed in yeast. S. cerevisiae Candida pump triplex, Nile Red efflux. inhibition, % at 10 µM. 330,000 tested, 0.44% active;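 active = plate passing quality check with inhibition over a set limit, or well fluorescence over plate mean plus 4 SD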;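 note: Nile Red retained in pooled yeast measured as flow cytometry median fluorescence; higher means more Nile Red kept so more efflux inhibition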
Large screens that a line does not name were inactive; ! = a repeat was not active. In the library only some 4.8% were active in any assay of this set; here they are far more common.

Cc1ccc2oc(C(=O)NCC(c3ccco3)N(C)C)c(C)c2c1 (stereo unspecified)	none (no result: WT yeast gro inh)
COCc1ccc(CN2CCCC(CCC(=O)NCc3ccc(C)o3)C2)o1 (stereo unspecified)	none
FC(F)(F)c1ccc(CSc2nccn2-c2ccccc2)cc1	WT yeast gro inh 63
CN(C(=O)CSc1nnc(C2CC2)n1C1CC1)C1(C#N)CCCCC1	none (no result: WT yeast gro inh, T cruzi inh)
CC(C)C1C(=O)CC(c2ccccc2)NC1c1ccccc1 (stereo unspecified)	none (no result: WT yeast gro inh)
CC1=CC(C)(C)N(S(=O)(=O)c2ccc(C)cc2)c2ccc(C)cc21	WT yeast gro inh 63 (no result: CSC inhib, Beta apoptosis)
O=C(Nc1cccc(Cl)c1)C1C2CCC3C(CCC21)C3(Cl)Cl (stereo unspecified)	WT yeast gro inh 80
Oc1ccc(-c2ccccc2)cc1CN1CCCCCC1	Mot1-301 SUMO 341.4 (no result: WT yeast gro inh)
CCNC(=O)CC1C(=O)N(c2cccc(C)c2)C(=O)N1CCC(C)C (stereo unspecified)	none (no result: WT yeast gro inh)
Cc1ccc(Sc2ccc(NC(=O)CCl)cc2)c(C)c1	WT yeast gro inh 64
CCCc1nc2c(=O)n(C)c(=O)nc-2n(C)n1	WT yeast gro inh 63.6 (no result: CSC inhib, Beta apoptosis, T cruzi inh, Mot1-301 SUMO, Efflux pump mplx)
COc1cccc(-c2cc(C(=O)N3N=C(C)CC3(O)C(F)F)c3ccccc3n2)c1 (stereo unspecified)	none (no result: CSC inhib, Mot1-301 SUMO)
O=C1Nc2cc(C(=O)N3CCc4ccccc4C3)ccc2S/C1=C\c1ccccc1	CSC inhib 118
C[C@@H]1CN([C@@H](C)CO)C(=O)c2cc(NC(=O)Nc3ccc(F)cc3)ccc2O[C@@H]1CN(C)Cc1ccc(Oc2ccccc2)cc1	CSC inhib 137.4 (no result: WT yeast gro inh, T cruzi inh)
CCC(C)n1c(-c2cccs2)nc2nc3ccccc3nc21 (stereo unspecified)	CSC inhib 64
O=C(NCc1n[nH]c(=S)n1-c1cccc(C(F)(F)F)c1)c1ccco1	none (no result: WT yeast gro inh)
COc1ccccc1NC(=S)NNC(=O)c1c(Cl)c(C)nn1C	WT yeast gro inh 65
C[C@H](CCC(=O)O)[C@H]1CC[C@H]2[C@@H]3[C@H](O)C[C@@H]4C[C@H](O)CC[C@]4(C)[C@H]3CC[C@]12C	none (no result: WT yeast gro inh, T cruzi inh)
CCC(C)(C)n1nnnc1C(c1cccnc1)N1CCN(c2cccc(C(F)(F)F)c2)CC1 (stereo unspecified)	T cruzi inh 62
CCC1(c2ccccc2)NC(=O)N(Cc2ccc(C(=O)OC)cc2)C1=O (stereo unspecified)	none (no result: CSC inhib)
COc1cccc(/C=N/Nc2ccc(S(=O)(=O)O)cc2)c1O	none
CCOC(=O)N1CCC(n2c(SCC(=O)Nc3ccccc3OC)nc3ccccc3c2=O)CC1	T cruzi inh 56.1 (no result: Beta apoptosis)
C/C(=N\N=C(/N)SC1CC(=O)N(c2ccc(Br)cc2)C1=O)c1cccs1 (stereo unspecified)	WT yeast gro inh 64.9
CCOC(=O)C1=C(COC(=O)CCOc2ccccc2C)NC(=O)NC1C (stereo unspecified)	none (no result: WT yeast gro inh)
CCN(CC)c1ccc2cc(S(=O)(=O)c3ccc(C)cc3)c(=O)oc2c1	CSC inhib 98.5
C[C@@H]1C=CC(=O)O[C@@H]1c1ccc(C(F)(F)F)cc1	CSC inhib 91.7 (no result: WT yeast gro inh, Efflux pump mplx)
CCc1ccc(-n2c(C)n[nH]c2=S)cc1	none
CC(=O)N1N=C(c2ccccc2)CC1c1ccc(F)cc1 (stereo unspecified)	none (no result: WT yeast gro inh)
CCOC(=O)N1CCN(S(=O)(=O)c2ccc(C(=O)NNc3nc4ccc(Cl)cc4s3)cc2)CC1	CSC inhib 103.7, Beta apoptosis 81.8
Oc1ccc(CCC2CCCCN2Cc2nc(C3CC3)no2)cc1 (stereo unspecified)	none
CCOC(=O)C1CCN(C(=O)c2ccc3c(c2)NC(=O)/C(=C\c2ccc(C)cc2)S3)CC1	none (no result: WT yeast gro inh)
CC(=O)n1cc([C@H]2C=C(C(=O)N3CCN(Cc4ccc5c(c4)OCO5)CC3)O[C@@H](OCc3ccc(CO)cc3)C2)c2ccccc21	T cruzi inh 56
COc1ccccc1CNc1ccc(Br)cn1	none (no result: CSC inhib, Beta apoptosis, WT yeast gro inh)
Cc1ccc(S(=O)(=O)Nc2cc(S(=O)(=O)N3CCOCC3)ccc2NCC2CCCO2)cc1 (stereo unspecified)	none (no result: CSC inhib, WT yeast gro inh, T cruzi inh)
C/C(=N\NC(=S)NCc1ccccc1)c1ccc(C#N)cc1	none
O=S(=O)(NCC1CCCO1)c1cc(Cl)ccc1Cl (stereo unspecified)	none (no result: CSC inhib, Beta apoptosis)
Fc1cccc(NC(=S)NCCc2ccccc2)c1	none
Cc1cc(Nc2n[nH]c(N)c2C#N)ccc1F	none
COc1ccc(Cc2nnc(SCC(=O)Nc3ccc(N4CCOCC4)cc3)n2C)cc1	none (no result: WT yeast gro inh)
O=C(COc1ccccc1)Nc1ccccc1Oc1ccccc1	WT yeast gro inh 62
CC(=O)c1ccc(NC(=S)NC(C)c2ccc(Cl)cc2Cl)cc1 (stereo unspecified)	Beta apoptosis inconclusive, WT yeast gro inh 83.9
Cc1cc(NC(=O)CCS(=O)(=O)c2nc(-c3ccccc3)cc(C(F)(F)F)n2)no1	none (no result: T cruzi inh)
Cc1nnc(NC(=O)Cn2nc(C)c3ccccc3c2=O)s1	none
CNCCCCOc1ccc(C(C)(C)C)cc1Cl	T cruzi inh 59.1
CCOc1ccccc1NC(=S)N1CCC(c2nc3ccccc3o2)CC1	none
Cc1cc(N2CCN(c3ccc(C(F)(F)F)cc3[N+](=O)[O-])CC2)c2ccccc2n1	CSC inhib 97 (no result: WT yeast gro inh)
Cc1ccc(C(C)C)c(OCCNC(=S)Nc2cccc3ccccc23)c1	WT yeast gro inh 72, T cruzi inh inconclusive
Cc1sc2ncnc(N/N=C/c3cccc(O)c3)c2c1C	none
O=C(Nc1ccc(NC(=S)NC(=O)c2ccccc2Cl)cc1)c1cccc(Cl)c1	CSC inhib 79 (no result: WT yeast gro inh)
CCOc1ccc(NS(=O)(=O)c2cc(NC(=O)c3cccc(C)c3)ccc2Cl)cc1	none
COc1ccccc1C1CN(c2ccc(F)cc2F)N=C1c1cccs1 (stereo unspecified)	WT yeast gro inh 78.8
CCCc1nc2sc3ccccc3c(=O)c2c(=O)n1Cc1ccco1	none (no result: CSC inhib, Beta apoptosis, T cruzi inh, Mot1-301 SUMO, Efflux pump mplx)
CCN1CCN(c2ccc(S(=O)(=O)N3CCCCC3)cc2NC(=O)c2ccc([N+](=O)[O-])o2)CC1	Beta apoptosis 102.1, T cruzi inh 60.3 (no result: WT yeast gro inh)
CNC(=S)N1CCN(C(c2ccccc2)c2ccccc2)CC1	WT yeast gro inh 70 (no result: Mot1-301 SUMO)
Cc1cc(-c2ccccc2)nc(-c2ccccc2)c1C	WT yeast gro inh 78
COc1ccc2c(c1OC)C(=O)O[C@@H]2[C@H]1c2c(cc3c(c2OC)OCO3)CCN1C	Mot1-301 SUMO 749.9
O=S(=O)(NC1CCC(NS(=O)(=O)c2c(F)cccc2F)CC1)c1ccc2c(c1)OCCO2 (stereo unspecified)	none (no result: WT yeast gro inh, T cruzi inh)
Cc1cccc2sc(N(CCN(C)C)C(=O)C3CCN(S(=O)(=O)c4cccs4)CC3)nc12	T cruzi inh 57 (no result: CSC inhib, WT yeast gro inh)
Cc1ccc(S(C)(=O)=O)cc1C(=O)NC(C)C1CC2CCC1C2 (stereo unspecified)	none (no result: WT yeast gro inh)
Cc1cccc2sc(N(CCCN(C)C)C(=O)COc3ccc(Cl)cc3)nc12	WT yeast gro inh 89.7
CS(=O)(=O)N(CC(=O)Nc1ccc(CC#N)cc1)c1ccc(C23CC4CC(CC(C4)C2)C3)cc1	Beta apoptosis 88, T cruzi inh 70
COc1ccccc1CNC(=O)CCc1ccccc1	none (no result: WT yeast gro inh)

High-throughput results (PubChem)
